In ChEMBL document CHEMBL1141268, “Glycogen synthase kinase-3 (GSK-3) inhibitory activity and structure-activity relationship (SAR) studies of the manzamine alkaloids. Potential for Alzheimer's disease” (J Nat Prod, 2007):
Calls of active or inactive are those of the source. No cut-off for these calls is given here.

Experiments:
[1] = biological target: T1, Glycogen synthase kinase-3 beta (Homo sapiens, UniProt P49841); experiment: Inhibition of human recombinant GSKbeta at 25 uM
Outline: (§1)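 Recombinant human GSK-3β in 11 mM MOPS pH 7.4, 0.2 mM EDTA, 1.25 mM EGTA, 26.25 mM MgCl2, 0.25 mM orthovanadate. Substrate was 62.5 µM GS-2 peptide, with γ-[33P]ATP plus unlabeled ATP at 12.5 µM final. Reaction ran 30 min at 30 °C. Aliquots were spotted on P81 phosphocellulose, washed and scintillation-counted. IC50 came from nonlinear regression of inhibition curves.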
Target sequence in this assay (P49841 whole entry, looked up): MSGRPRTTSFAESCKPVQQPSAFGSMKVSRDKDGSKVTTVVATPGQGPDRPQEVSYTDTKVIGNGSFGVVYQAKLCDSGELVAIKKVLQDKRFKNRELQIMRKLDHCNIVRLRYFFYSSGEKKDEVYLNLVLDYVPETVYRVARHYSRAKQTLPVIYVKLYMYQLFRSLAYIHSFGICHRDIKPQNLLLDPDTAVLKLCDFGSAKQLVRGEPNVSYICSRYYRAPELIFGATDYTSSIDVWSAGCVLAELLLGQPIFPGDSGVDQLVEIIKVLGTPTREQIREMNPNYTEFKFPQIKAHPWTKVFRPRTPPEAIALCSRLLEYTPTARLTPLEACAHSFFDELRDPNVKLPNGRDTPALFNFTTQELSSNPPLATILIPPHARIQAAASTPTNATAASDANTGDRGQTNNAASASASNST

[2] = biological target: T1, Glycogen synthase kinase-3 beta; experiment: Inhibition of human recombinant GSKbeta; outline: as §1
Target sequence in this assay (P49841 whole entry): as the sequence (P49841 whole entry, looked up) above

[3] = biological target: Cyclin-dependent kinase 1 (Homo sapiens) (UniProt P06493); experiment: Inhibition of recombinant CDK1
Cyclin-dependent kinase 1 (Homo sapiens), sequence (P06493 whole entry, looked up): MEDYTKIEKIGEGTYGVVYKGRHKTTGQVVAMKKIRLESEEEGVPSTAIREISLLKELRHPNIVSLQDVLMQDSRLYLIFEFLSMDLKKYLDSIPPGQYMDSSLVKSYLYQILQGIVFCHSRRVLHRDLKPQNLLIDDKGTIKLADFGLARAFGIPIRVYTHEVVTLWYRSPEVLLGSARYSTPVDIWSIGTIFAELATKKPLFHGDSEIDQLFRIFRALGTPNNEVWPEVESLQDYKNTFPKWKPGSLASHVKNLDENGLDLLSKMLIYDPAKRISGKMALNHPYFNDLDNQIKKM
Outline: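 Recombinant CDK-1 in ADBI buffer (20 mM MOPS pH 7.2, 25 mM β-glycerol phosphate, 5 mM EGTA, 1 mM sodium orthovanadate). Histone H1 substrate at […] and ATP at 22 µM final. Reaction run 15 min at 30 °C.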

[4] = Inhibition of recombinant PKA
Outline: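 Recombinant PKA catalytic subunit in ADBI buffer with Kemptide substrate and 35 µM unlabeled ATP. Incubated 20 min; otherwise as the other kinase assays (γ-[33P]ATP, P81 filter binding, scintillation counting).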

[5] = Inhibition of recombinant MAPK
Outline: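 ERK1 (recombinant MAP kinase) in ADBI buffer (20 mM MOPS pH 7.2, 25 mM β-glycerol phosphate, 5 mM EGTA, 1 mM sodium orthovanadate) with 10 µg myelin basic protein as substrate. ATP at 20 µM final. Incubated 15 min; otherwise as the GSK-3β radiometric P81 filter assay.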

[6] = biological target: Cyclin-dependent kinase 5/CDK5 activator 1 (Homo sapiens, UniProt Q00535); experiment: Inhibition of human recombinant CDK5/p35; format: protein-complex assay
Cyclin-dependent kinase 5/CDK5 activator 1, sequence (Q00535 whole entry): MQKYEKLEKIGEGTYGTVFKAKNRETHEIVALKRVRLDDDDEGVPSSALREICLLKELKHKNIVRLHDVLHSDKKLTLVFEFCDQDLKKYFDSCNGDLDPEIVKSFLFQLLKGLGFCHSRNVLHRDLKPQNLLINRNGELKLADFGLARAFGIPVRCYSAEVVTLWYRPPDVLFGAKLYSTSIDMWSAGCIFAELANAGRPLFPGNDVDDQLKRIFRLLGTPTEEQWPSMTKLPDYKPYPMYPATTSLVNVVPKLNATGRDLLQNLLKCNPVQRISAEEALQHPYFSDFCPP
Cyclin-dependent kinase 5/CDK5 activator 1, sequence (Q15078 whole entry, further chain): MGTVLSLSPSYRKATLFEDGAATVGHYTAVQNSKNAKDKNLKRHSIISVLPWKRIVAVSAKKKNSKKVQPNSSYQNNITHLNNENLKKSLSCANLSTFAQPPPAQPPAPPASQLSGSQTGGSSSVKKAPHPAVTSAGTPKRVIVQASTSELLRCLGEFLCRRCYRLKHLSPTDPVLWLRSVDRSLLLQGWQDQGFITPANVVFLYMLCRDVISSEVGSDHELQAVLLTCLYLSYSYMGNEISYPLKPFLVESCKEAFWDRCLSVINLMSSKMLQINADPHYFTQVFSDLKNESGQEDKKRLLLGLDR
Outline: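 Human recombinant cdk5-p35 with histone H1 substrate, run as the GSK-3β protocol: 11 mM MOPS pH 7.4, 0.2 mM EDTA, 1.25 mM EGTA, 26.25 mM MgCl2, 0.25 mM sodium orthovanadate, γ-[33P]ATP plus unlabeled ATP (12.5 µM final). Incubated 30 min at 30 °C, spotted on P81 phosphocellulose, washed, scintillation counted. IC50 by nonlinear regression of inhibition curves.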

[7] = biological target: Glycogen synthase kinase-3 alpha (Homo sapiens) (UniProt P49840); experiment: Inhibition of recombinant GSKalpha
Glycogen synthase kinase-3 alpha (Homo sapiens), sequence (P49840 2-483 limits assumed): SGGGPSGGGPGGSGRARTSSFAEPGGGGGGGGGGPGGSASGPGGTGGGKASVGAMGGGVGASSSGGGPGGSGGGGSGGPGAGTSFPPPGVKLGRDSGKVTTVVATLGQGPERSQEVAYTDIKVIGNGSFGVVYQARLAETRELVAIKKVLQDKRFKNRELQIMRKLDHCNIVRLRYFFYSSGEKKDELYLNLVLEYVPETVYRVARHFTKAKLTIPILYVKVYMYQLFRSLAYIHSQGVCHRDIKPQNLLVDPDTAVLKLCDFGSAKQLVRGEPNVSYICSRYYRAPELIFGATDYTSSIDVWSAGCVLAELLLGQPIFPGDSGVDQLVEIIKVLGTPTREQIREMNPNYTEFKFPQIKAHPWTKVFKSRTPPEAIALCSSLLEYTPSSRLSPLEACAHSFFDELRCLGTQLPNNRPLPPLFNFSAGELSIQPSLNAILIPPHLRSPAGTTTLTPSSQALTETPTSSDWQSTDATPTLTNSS
Outline: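 Recombinant GSK-3α, run as the GSK-3β radiometric protocol: MOPS pH 7.4 buffer with EDTA, EGTA, MgCl2 and orthovanadate, plus γ-[33P]ATP. GS-2 peptide at 20 µM final and ATP at 26 µM. Incubated 12 min, then P81 filter binding and scintillation counting. IC50 by nonlinear regression.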

| SMILES | inhibition [1] | IC50 [2] | other results |
| --- | --- | --- | --- |
| Oc1cccc2c1[nH]c1c(C3=C[C@@]4(O)CCCCCCCCN5CCC3[C@]3(C[C@@H]6CCCCCCN6[C@H]34)C5)nccc12 (stereo not given in full) | 29% |  |  |
| O=C1CCCN2[C@@H](CC1)C[C@]13CN4CCCC/C=C\CC[C@](O)(C=C(c5nccc6c5[nH]c5ccccc56)C1CC4)[C@H]23 (stereo not given in full) [MANZAMINE E] |  | 25 µM |  |
| Cc1ccc(S(=O)(=O)Oc2cccc3c2[nH]c2c(C4=C[C@@]5(O)CC/C=C\CCCCN6CCC4[C@]4(C[C@H]7/C=C\CCCCN7[C@H]45)C6)nccc23)cc1 (stereo not given in full) | 80.4% |  |  |
| O=C1CCCN2[C@@H](CC1)C[C@]13CN4CCCC/C=C\CC[C@](O)(C=C(c5nccc6c5[nH]c5c(OS(=O)(=O)c7ccc(Br)cc7)cccc56)C1CC4)[C@H]23 (stereo not given in full) | 63% | 23 µM |  |
| CC(=O)Oc1cccc2c1[nH]c1c(C3=C/C4=C/C/C=C\CCCCN5CCC3[C@]3(C[C@@H]6/C=C\CCCCN6[C@@H]43)C5)nccc12 (stereo not given in full) [12,13-DEHYDRO-8-O-ACETYLMANZAMINE A] | 79.1% | 4.8 µM |  |
| O[C@]12C=C(c3nccc4c3[nH]c3ccccc34)[C@@H]3CCN(CCCCCCCC1)C[C@@]31C[C@@H]3CCCCCCN3[C@H]12 | 0% |  |  |
| COC(=O)CCCCn1c2ccccc2c2ccnc(C3=C[C@@]4(O)CC/C=C\CCCCN5CCC3[C@]3(C[C@@H]6/C=C\CCCCN6[C@H]34)C5)c21 (stereo not given in full) | 3% |  |  |
| Oc1ccc2[nH]c3c(C4=C[C@@]5(O)CC/C=C\CCCCN6CCC4[C@]4(C[C@@H]7/C=C\CCCCN7[C@H]45)C6)nccc3c2c1 (stereo not given in full) | 74.3% | 16.6 µM |  |
| CC(C)COc1cccc2c3ccnc(C4=C[C@@]5(O)CC/C=C\CCCCN6CCC4[C@]4(C[C@@H]7/C=C\CCCCN7[C@H]45)C6)c3n(CC(C)C)c12 (stereo not given in full) | 24.2% |  |  |
| O[C@]12C=C(c3nccc4c3[nH]c3ccccc34)[C@@H]3CCN(CCCC/C=C\CC1)C[C@@]31C[C@@H]3/C=C\CCCCN3[C@H]12 [MANZAMINE A] |  | 10.2 µM | Activity [3]: inactive; Activity [4]: inactive; Activity [5]: inactive; IC50 [6]: 1.5 µM; Activity [7]: inactive |
| CCOc1cccc2c3ccnc(C4=C[C@@]5(O)CC/C=C\CCCCN6CCC4[C@]4(C[C@@H]7/C=C\CCCCN7[C@H]45)C6)c3n(CC)c12 (stereo not given in full) [9-N-ETHYL-8-ETHOXY-MANZAMINE A] | 78% | 10.4 µM |  |
| O[C@]12C=C(c3nccc4c3[nH]c3ccccc34)C3CCN(CCCC/C=C\CC1)C[C@@]31C[C@]34CC[C@H](CCCN3[C@H]12)O4 (stereo not given in full) | 88.4% |  |  |
| CCCCCCCCCCCCn1c2ccccc2c2ccnc(C3=C[C@@]4(O)CC/C=C\CCCCN5CC[C@@H]3[C@]3(C[C@@H]6/C=C\CCCCN6[C@H]34)C5)c21 | 0% |  |  |
| CC(=O)Nc1nc(C)c(S(=O)(=O)Oc2cccc3c2[nH]c2c(C4=C[C@@]5(O)CC/C=C\CCCCN6CCC4[C@]4(C[C@@H]7CCC(=O)CCCN7[C@H]45)C6)nccc23)s1 (stereo not given in full) | 78.8% | 8.5 µM |  |
| C1=C(c2nccc3c2[nH]c2ccccc23)C2CCN3CCCC/C=C\C/C=C/1[C@@H]1N4CCCC/C=C\[C@H]4C[C@]21C3 (stereo not given in full) [12,13-DEHYDROMANZAMINE A] | 71.2% | 5.4 µM |  |
| COc1cccc2c3ccnc(C4=C[C@@]5(O)CC/C=C\CCCCN6CCC4[C@]4(C[C@@H]7/C=C\CCCCN7[C@H]45)C6)c3n(C)c12 (stereo not given in full) | 72.4% |  |  |
| Oc1cccc2c1[nH]c1c(C3=C[C@@]4(O)CC/C=C\CCCCN5CC[C@@H]3[C@]3(CC6/C=C\CCCCN6[C@H]34)C5)nccc12 (stereo not given in full) |  | 4.8 µM |  |
| O=C1CCCN2[C@@H](CC1)C[C@]13CN4CCCC/C=C\CC[C@](O)(C=C(c5nccc6c5[nH]c5c(OS(=O)(=O)c7ccc(Cl)cc7)cccc56)C1CC4)[C@H]23 (stereo not given in full) | 76.7% | 7.2 µM |  |
